This note sets out measurements from ChEMBL document CHEMBL3593194, “BN/CC isosterism in borazaronaphthalenes towards phosphodiesterase 10A (PDE10A) inhibitors” (Bioorg Med Chem, 2015).

Data set [1] can be described thus: Intrinsic clearance in rat liver microsomes. In kind it is ADME. Particulars: read-out: CLH (converted). For orientation: Liver microsomes are vesicles of endoplasmic reticulum, rich in cytochrome P450 enzymes.
Data set [2] addresses T1, cAMP and cAMP-inhibited cGMP 3',5'-cyclic phosphodiesterase 10A (Homo sapiens, UniProt Q9Y233). Put plainly: Inhibition of PDE10A (unknown origin) at 10 uM. The essentials: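 Potency against PDE10A is given as the concentration giving 50% inhibition (IC50, nM). Where no IC50 was obtained, the value is percent inhibition at 10 μM.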
Data set [3] deals with T1, cAMP and cAMP-inhibited cGMP 3',5'-cyclic phosphodiesterase 10A. As to the kind of experiment: Inhibition of PDE10A (unknown origin).
Data set [4] shares this target. As to the kind of experiment: Inhibition of PDE10A (unknown origin) at 2 uM.

Bounds are passed on as bounds.

T1 sequence (Q9Y233 whole entry): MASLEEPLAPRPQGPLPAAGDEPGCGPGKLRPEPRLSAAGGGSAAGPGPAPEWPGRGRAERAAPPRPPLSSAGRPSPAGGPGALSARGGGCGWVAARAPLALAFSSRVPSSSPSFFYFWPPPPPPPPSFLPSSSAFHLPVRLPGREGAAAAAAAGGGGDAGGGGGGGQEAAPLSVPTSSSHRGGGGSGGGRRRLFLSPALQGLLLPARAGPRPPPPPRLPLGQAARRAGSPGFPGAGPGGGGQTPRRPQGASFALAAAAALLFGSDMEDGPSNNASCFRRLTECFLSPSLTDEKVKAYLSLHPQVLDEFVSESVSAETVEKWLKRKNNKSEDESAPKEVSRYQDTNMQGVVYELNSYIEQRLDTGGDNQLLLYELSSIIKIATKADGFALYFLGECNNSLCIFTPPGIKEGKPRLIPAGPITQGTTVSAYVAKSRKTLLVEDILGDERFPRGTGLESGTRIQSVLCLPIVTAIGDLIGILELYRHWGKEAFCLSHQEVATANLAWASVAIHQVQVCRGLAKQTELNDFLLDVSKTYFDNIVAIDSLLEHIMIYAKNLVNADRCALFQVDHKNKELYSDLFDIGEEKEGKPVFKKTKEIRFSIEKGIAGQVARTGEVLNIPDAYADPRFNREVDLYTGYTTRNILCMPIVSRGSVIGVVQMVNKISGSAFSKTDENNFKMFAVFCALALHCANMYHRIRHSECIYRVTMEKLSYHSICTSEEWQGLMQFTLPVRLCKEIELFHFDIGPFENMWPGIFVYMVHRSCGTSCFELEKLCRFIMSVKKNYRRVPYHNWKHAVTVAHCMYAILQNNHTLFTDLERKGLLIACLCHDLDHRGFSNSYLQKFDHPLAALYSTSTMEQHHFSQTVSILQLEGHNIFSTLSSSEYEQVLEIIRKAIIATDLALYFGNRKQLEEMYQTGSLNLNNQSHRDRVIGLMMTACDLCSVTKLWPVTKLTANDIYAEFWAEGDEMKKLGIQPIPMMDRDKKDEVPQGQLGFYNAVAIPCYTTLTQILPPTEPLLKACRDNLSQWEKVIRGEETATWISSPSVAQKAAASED

One may read the inhibition as the percentage by which the read-out fell short of the control. For the compound `CN(C(=O)c1ccc2ncsc2c1)c1ccc(OCc2ccc3ccccc3c2)cc1`, the CLint scaled in data set [1] is 48.3 mL/min/kg. Also, in data set [2], the inhibition was 5%.
As to `CN(C(=O)c1csc(-c2cccnc2)n1)c1ccc(OCc2ccc3ccccc3c2)cc1`, the CLint scaled in data set [1] was over 283 mL/min/kg. The compound also returned an inhibition in data set [2] of 2%.
For the compound `CN(C(=O)c1cc(-c2ccccn2)[nH]n1)c1ccc(OCc2ccc3ccccc3c2)cc1`, the CLint scaled in data set [1] was 30 mL/min/kg. The compound also yielded an inhibition in data set [2] of 4%.
On to `CN(C(=O)c1ccncc1)c1ccc(OCB2C=Cc3ccccc3N2)cc1`, for which, in data set [1], the CLint scaled is 115 mL/min/kg. Also, in data set [2], the inhibition turned out to be 11%.
Consider `Cn1cc(-c2ccncc2)c(-c2ccc(OCc3ccc4ccccc4n3)cc2)n1` [MARDEPODECT], for which, in data set [1], the CLint scaled is 31.7 mL/min/kg.
Broadly, the IC50 is the concentration at which inhibition is half-maximal. High values mean weaker potency in that assay, low ones greater potency in that assay. As to `CN(C(=O)c1csc(-c2cccnc2)n1)c1ccc(OCB2C=Cc3ccccc3N2)cc1`, the CLint scaled in data set [1] is over 283 mL/min/kg. This compound also displayed an IC50 in data set [3] of 0.33 µM.
On to `CN(C(=O)c1ccc2ncsc2c1)c1ccc(OCB2C=Cc3ccccc3N2)cc1`, for which the CLint scaled in data set [1] was 73.3 mL/min/kg. The inhibition in data set [2] came out at 45%.
Turning to `CN(C(=O)c1csc(-c2cccnc2)n1)c1ccc(OCc2ccc3ccccc3n2)cc1`, in data set [1], the CLint scaled is over 283 mL/min/kg. In data set [3], this compound registered an IC50 of 0.17 µM.
As for `CN(C(=O)c1cc(-c2ccccc2)n[nH]1)c1ccc(OCc2ccc3ccccc3n2)cc1`, in data set [1], the CLint scaled was 21.7 mL/min/kg.
On the same count and under the same terms, then `CN(C(=O)c1ccncc1)c1ccc(OCc2ccc3ccccc3n2)cc1`, with 15 mL/min/kg.
For `CN(C(=O)c1cc(-c2ccccc2)n[nH]1)c1ccc(OCc2ccc3ccccc3c2)cc1`, in data set [1], the CLint scaled is 6.83 mL/min/kg. In data set [2], this compound yielded an inhibition of 3%.
Turning to `CN(C(=O)c1ccncc1)c1ccc(OCc2ccc3ccccc3c2)cc1`, in data set [1], the CLint scaled was 75 mL/min/kg. For the same compound, the inhibition in data set [4] came to 2%.
For `CN(C(=O)c1cc(-c2ccccn2)[nH]n1)c1ccc(OCB2C=Cc3ccccc3N2)cc1`, the CLint scaled in data set [1] was 25 mL/min/kg. In data set [3], this compound gave a 50% inhibitory concentration (IC50) of 0.064 µM.
For the compound `Cn1cc(-c2ccncc2)c(-c2ccc(OCc3ccc4ccccc4c3)cc2)n1`, the CLint scaled in data set [1] was 83.3 mL/min/kg. In data set [2], this compound yielded an inhibition of 25%.
Turning to `CN(C(=O)c1ccc2ncsc2c1)c1ccc(OCc2ccc3ccccc3n2)cc1`, the CLint scaled in data set [1] was 31.7 mL/min/kg.
Take `CN(C(=O)c1cc(-c2ccccc2)n[nH]1)c1ccc(OCB2C=Cc3ccccc3N2)cc1`: in data set [1], the CLint scaled is 5.67 mL/min/kg. The IC50 in data set [3] stood at 1.8 µM.
On to `CN(C(=O)c1cc(-c2ccccn2)n[nH]1)c1ccc(OCc2ccc3ccccc3n2)cc1`, for which the CLint scaled in data set [1] is 35 mL/min/kg.
Consider `Cn1cc(-c2ccncc2)c(-c2ccc(OCB3C=Cc4ccccc4N3)cc2)n1`, for which the CLint scaled in data set [1] was 41.7 mL/min/kg. In addition, the inhibition in data set [2] amounted to 48%.
